A selection: hits, their analogues and other compounds. The true share with any hit is near 1.5%.
APJ agonist = activates the human apelin receptor APJ; 330,000 tested, 0.11% active; AID 2520; CHO-K1 APJ PathHunter beta-arrestin, luminescence; 0% DMSO wells, 100% apelin; P35414; activation, % at 20 µM;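 active = activation more than six SD over the plate average, tested at 20 µM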;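 also: 0% = DMSO alone and 100% = apelin-13 at 10 nM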
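Test system: CHO-K1 APJ beta-arrestin complementation cell line. Amount: cell density 1000 per well. Controls: DMSO negative, 10 nM Apelin-13 positive. Signal: luminescent beta-gal fragment complementation, chemiluminescent substrate. Read-out basis: agonist-driven arrestin binding to APJ. Timing: compound stimulation 90 min at 25 °C, detection 60 min.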
APJ antag = blocks the human apelin receptor APJ; inhibition, % at 20 µM; 330,000 tested, 0.32% active; CHO-K1 APJ beta-arrestin complementation, luminescence;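 active = inhibition above about 40% at 20 µM, limit read from the data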;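 also: cells challenged with 10 nM apelin-13 agonist together with compound; plate controls were apelin-13 plus DMSO wells for no effect and DMSO wells lacking apelin-13 for full effect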
EBI2 block = blocks human EBI2 receptor beta-arrestin signaling; inhibition, % at 5 µM; AID 651636; EBI2 beta-arrestin recruitment, luminescence, 7a,25-OHC stimulated; 360,000 tested, 0.81% active; in the data active = inhibition above about 38%;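 also: enzyme fragment complementation signal reports receptor beta-arrestin coupling in cells; 0% = agonist plus DMSO wells and 100% = wells without agonist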
Target sequence (P32249 whole entry, looked up, the tested form may be a part): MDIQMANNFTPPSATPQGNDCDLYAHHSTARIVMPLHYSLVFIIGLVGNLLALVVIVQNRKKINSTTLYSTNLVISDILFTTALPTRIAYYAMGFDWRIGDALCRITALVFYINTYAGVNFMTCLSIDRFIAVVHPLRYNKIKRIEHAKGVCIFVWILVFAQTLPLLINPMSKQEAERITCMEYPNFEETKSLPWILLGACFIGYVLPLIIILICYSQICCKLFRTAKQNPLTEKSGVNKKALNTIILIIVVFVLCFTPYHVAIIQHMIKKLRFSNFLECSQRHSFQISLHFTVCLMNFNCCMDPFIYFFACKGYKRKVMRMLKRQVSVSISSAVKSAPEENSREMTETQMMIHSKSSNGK
CCR6 antagonist = CCR6 (human) receptor antagonism; P51684; CHO-K1 CCR6 PathHunter beta-arrestin, luminescence, CCL20-stimulated; 340,000 tested, 0.49% active; inhibition, % at 20 µM;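 active = compounds whose inhibition of the agonist-driven luminescence signal at 20 µM reaches about 50%, limit read from the data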;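 also: cells stimulated with CCL20 at 14 nM final; plate controls were DMSO with CCL20 for no effect and DMSO without agonist for full effect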
CXCR6 block = CXCR6 (human) receptor inhibition; inhibition, % at 20 µM; CHO-K1 PathHunter CXCR6 beta-arrestin, luminescence; O00574; 360,000 tested, 0.36% active; in the data active = inhibition above about 34%, passing the limit was not always enough;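 also: antagonist mode with CXCL16 agonist at 10 nM final; 0% = 10 nM CXCL16 with DMSO and 100% = unstimulated wells without agonist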
APJ antag confirm = APJ receptor antagonism confirmation. 950 tested, 66% active. inhibition, % at 20 µM. shares compounds with APJ antag. AID 2766. APJ beta-arrestin recruitment, luminescence, antagonist mode; in the data active = inhibition above about 50%
* hit, by the source's call; nt = no result given.

SMILES	APJ agonist	APJ antag	EBI2 block	CCR6 antagonist	CXCR6 block	APJ antag confirm
Cc1ccc(-c2nc(-c3cccnc3)sc2CC(=O)Nc2ccc3nc(C)sc3c2)cc1	0.0	8.3	26.1	-0.6	24.3	nt
COC(=O)CN=C1OC(=O)N2C(=O)C3=C4[C@@H](C[C@H]5C(=O)N(c6ccccc6)C(=O)[C@H]5[C@H]4[C@@]12Cc1ccccc1)[C@H]1C(=O)N(c2ccccc2)C(=O)[C@H]1[C@H]3C	-4.0	-0.1	-6.3	8.0	2.7	nt
Cc1cccc(N=C2C(=O)Nc3c(Cl)cccc32)c1	-15.9	62.7*	16.5	65.2*	30.2	136.4*
O=C(Nc1ccccc1N1CCN(C(=O)c2ccccc2)CC1)c1ccccc1Cl	-2.9	80.2*	-3.9	7.0	-10.5	-9.0
Cc1ccc(CNC(=O)C2CCC(=O)N(CCc3ccc(Cl)cc3)C2)s1 (configuration not stated)	-5.9	-9.9	39.1	6.1	-0.5	nt
c1ccc(-c2nc(-c3ccco3)cs2)nc1	-10.9	53.3*	-4.2	15.5	10.7	27.4
COc1ccc(-n2c(Cc3cccn3C)nnc2SCC(=O)Nc2ccccc2F)cc1	-1.2	-50.7	36.3	16.0	-0.7	nt
Cc1[nH]c2ccccc2c1Cc1nnc(SCc2ccccc2)o1	-4.2	48.3*	12.3	1.3	5.7	30.8
CCCCCCCCN1C(=O)[C@H](CC(=O)N2CCN(C(=O)OCC)CC2)C[C@@]2(C(=O)OCC)CCCC=C12	nt	nt	5.8	nt	11.8	nt
Fc1ccc(NC(=S)Nc2ccc(Cl)cc2Cl)cc1	-1.6	57.3*	nt	12.8	nt	62.6*
Cc1ccc(-c2csc3nc(C)n(-n4c(C)ccc4C)c(=O)c23)o1	-1.0	47.8*	19.2	17.5	26.4	9.7
CC1=NN(c2ccccc2)C(=O)/C1=C\C=C\c1ccccc1	-2.8	2.5	7.2	18.9	12.5	nt
C#Cc1ccc(CN2CCC(C(=O)Nc3ccc(Oc4ccccc4)nc3)CC2)cc1	-3.0	17.2	27.9	12.6	-1.7	nt
Cc1ncc(CO)c(/C=N/Nc2ccc(C(F)(F)F)cn2)c1O	-12.4	62.7*	11.3	69.4*	48.2*	89.3*
CCOC(=O)C(C)C1(O)c2ccccc2-c2ncccc21 (configuration not stated)	-0.7	9.7	-1.8	-16.4	5.4	nt
O=C(CN1C(=O)c2ccccc2C1=O)NCC(=O)OCC(=O)c1ccc(Br)cc1	-5.0	28.4	-2.5	0.0	2.9	nt
O=C(Cc1ccccc1)NCC(=O)OCC(=O)c1cccc([N+](=O)[O-])c1	-6.9	45.9*	14.1	52.8*	21.9	67.6*
Cc1cc(C)c2nc3sc(C(=O)N4CCOCC4)c(N)c3cc2c1	-9.7	43.6*	33.1	10.4	1.9	30.1
CC(C)NC(=O)C1(C)CSCC(=O)N1CCOc1ccccc1 (configuration not stated)	nt	nt	-1.3	nt	nt	nt
O=C1N=C(N2CCCC2C(=O)O)S/C1=C\c1ccco1 (configuration not stated)	-3.6	-26.1	-1.4	8.4	2.6	nt
COc1ccc(-c2noc(C3CCCN(C(=O)Nc4ccccc4)C3)n2)cc1 (configuration not stated)	-2.5	-16.3	-3.6	3.8	-9.1	nt
O=C(c1cc(C2CC2)on1)N1CCN(C(c2ccccc2)c2ccccc2)CC1	-4.0	8.8	13.1	16.6	13.1	nt
N#C/C(=N\Nc1ccc(S(=O)(=O)N2CCCCCC2)cc1)C(N)=S	-7.4	48.2*	11.8	31.5	17.2	64.4*
Cc1ccc(C(=O)C(C)OC(=O)CCN=C2NS(=O)(=O)c3ccccc32)cc1 (configuration not stated)	-3.8	4.8	-3.1	6.2	-3.1	nt
O=C(c1cccs1)c1cn(CC(=O)N2CCc3ccccc3C2)c2ccccc12	-22.4	42.8*	-2.7	24.9	0.1	28.4
SMILES	APJ agonist	APJ antag	EBI2 block	CCR6 antagonist	CXCR6 block	APJ antag confirm
CCOC(=O)[C@H]1[C@H]2COc3ccc(C)cc3[C@@H]2N2C(=O)[C@@H](CO)NC(=O)[C@@]12C	-2.9	-7.9	-13.9	8.0	-2.0	nt
Cc1nn(-c2nc3ccccc3[nH]2)c(N)c1-c1ccc(Cl)cc1	-6.3	46.3*	27.3	43.1	34.5	-0.2
Cc1ccc(S(=O)(=O)Nc2ccc(-n3cnnn3)cc2)c(C)c1	-5.1	-3.8	-2.6	2.7	3.3	nt
COc1cc(/C=C(\C#N)c2nc3ccccc3s2)cc([N+](=O)[O-])c1O	-8.9	50.6*	14.9	60.3*	44.5*	87.7*
Nc1c(Br)cc(Br)c2c1C(=O)c1c(cccc1S(=O)(=O)O)C2=O	nt	nt	-12.4	5.6	16.0	nt
CC(=O)c1ccc(N=C2C(=O)Nc3ccccc32)cc1	-18.9	104.4*	4.2	-0.5	69.1*	155.4*
COC(=O)c1sc(N)c(C(=O)OC)c1COC(=O)c1c(C)noc1C	-7.6	45.6*	25.2	70.2*	58.3*	95.6*
O=C(CCc1ccccc1)OCC(=O)c1cccc([N+](=O)[O-])c1	-8.1	65.5*	8.1	42.5	16.0	64.1*
CCOC(=O)c1cnc(Nc2nc3ccccc3o2)nc1CSC(=S)N(CC)CC	-7.5	46.1*	26.0	43.9	17.5	8.0
O=C(C[n+]1ccccc1)N/N=C/c1cc(Br)cc(Br)c1O	-4.2	8.6	9.9	20.9	7.4	nt
COc1ccc(C2CC(c3ccccc3OC(C)=O)=NN2C(C)=O)cc1 (configuration not stated)	2.8	-1.4	-5.7	5.5	3.2	nt
CC(C)(C(=O)N1CCC1(C)C(=O)Nc1ccccc1Br)c1ccccc1 (configuration not stated)	nt	nt	-1.9	nt	-0.6	nt
COc1ccc(NC(=S)NC(NC(=O)c2cccc3ccccc23)C(Cl)(Cl)Cl)c([N+](=O)[O-])c1 (configuration not stated)	-6.6	9.8	12.9	41.1	26.1	nt
COc1ccc(NC(=O)/C(Cl)=C(/Cl)S(=O)Cc2ccc(Cl)cc2)cn1 (configuration not stated)	-5.5	82.9*	71.4*	99.7*	99.5*	105.4*
COc1ccc(/C=C/C(=O)NC(=S)Nc2cc([N+](=O)[O-])ccc2O)cc1OC	-6.2	42.4*	-7.0	29.1	33.3	59.9*
O=[N+]([O-])c1ccc(/C=N/Nc2ccc3ccccc3c2)o1	-9.0	67.0*	2.2	63.5*	41.8*	80.6*
Cc1ccc(NC(=O)c2cc(C(C)(C)C)nn2Cc2ccccc2)cc1	4.5	5.6	7.8	-11.6	-0.8	nt
Nc1ccc(-c2c3ccc(=O)cc-3oc3cc(O)ccc23)c(C(=O)O)c1	-8.7	43.1*	7.4	38.9	25.5	66.2*

High-throughput results as filed in PubChem BioAssay.
